Experiments:
Assay type in all cases: functional
T47D = experiment: Growth inhibition of human T47D cells assessed as cell growth at 10^-4 M incubated for 48 hrs by sulforhodamine B assay; settings: read-out: Activity
NCI-H522 [1] = experiment: Growth inhibition of human NCI-H522 cells incubated for 48 hrs by sulforhodamine B assay; settings: NCI-H522, 48 h
Summary of the method: (§1)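 Cells were plated at 5,000–40,000 per well according to doubling time and preincubated 24 h at 37 °C in 5% CO2; time-zero plates were then TCA-fixed. Five concentrations (10-fold or ½-log dilutions, DMSO stock) were incubated 48 h. Cells were TCA-fixed, stained with 0.4% SRB and read at 515 nm. GI50 was taken where [(Ti−Tz)/(C−Tz)]×100 = 50.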

[2] = Growth inhibition of human SNB19 cells incubated for 48 hrs by sulforhodamine B assay; settings: SNB-19, 48 h; summary of the method: as §1
U-251 = experiment: Growth inhibition of human U251 cells incubated for 48 hrs by sulforhodamine B assay; settings: U-251, 48 h; summary of the method: as §1
M14 [3] = experiment: Growth inhibition of human M14 cells incubated for 48 hrs by sulforhodamine B assay; settings: M14, 48 h; summary of the method: as §1
[4] = Growth inhibition of human OVCAR8 cells incubated for 48 hrs by sulforhodamine B assay; settings: OVCAR-8, 48 h; summary of the method: as §1
[5] = Growth inhibition of human UO31 cells incubated for 48 hrs by sulforhodamine B assay; settings: UO-31, 48 h; summary of the method: as §1
SK-MEL-5 = experiment: Growth inhibition of human SK-MEL-5 cells assessed as cell growth at 10^-8 M incubated for 48 hrs by sulforhodamine B assay; settings: SK-MEL-5, 48 h, read-out: Activity
A498 = experiment: Growth inhibition of human A498 cells assessed as cell growth at 10^-5 M incubated for 48 hrs by sulforhodamine B assay; settings: A498, 48 h, read-out: Activity
Summary of the method: (§2)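 Five-dose assay: five concentrations from 10-fold or ½-log serial dilutions. Cells are plated at 5,000–40,000 per well according to doubling time, grown 24 h, then exposed 48 h at 37 °C, 5% CO₂. Fixed with cold 50% TCA (final addition) for 60 min at 4 °C and stained with 0.4% SRB in 1% acetic acid. Bound dye is solubilized in 10 mM Tris base and read at 515 nm. GI₅₀ is where [(Ti−Tz)/(C−Tz)]×100 = 50, with a time-zero plate as Tz.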

[6] = Growth inhibition of human PC3 cells assessed as cell growth at 10^-5 M incubated for 48 hrs by sulforhodamine B assay; settings: PC-3, 48 h, read-out: Activity
[7] = Growth inhibition of human LOXIMVI cells assessed as cell growth at 10^-7 M incubated for 48 hrs by sulforhodamine B assay; settings: LOX IMVI, read-out: Activity
M14 [8] = experiment: Growth inhibition of human M14 cells assessed as cell growth at 10^-4 M incubated for 48 hrs by sulforhodamine B assay; settings: M14, 48 h, read-out: Activity
MDA-MB-435 = experiment: Growth inhibition of human MDA-MB-435 cells assessed as cell growth at 10^-4 M incubated for 48 hrs by sulforhodamine B assay; settings: MDA-MB-435, 48 h, read-out: Activity
NCI/ADR-RES = experiment: Growth inhibition of human NCI/ADR-RES cells assessed as cell growth at 10^-4 M incubated for 48 hrs by sulforhodamine B assay; settings: read-out: Activity
[9] = Growth inhibition of human SKOV3 cells assessed as cell growth at 10^-4 M incubated for 48 hrs by sulforhodamine B assay; settings: SK-OV-3, 48 h, read-out: Activity
SR = experiment: Growth inhibition of human SR cells assessed as cell growth at 10^-8 M incubated for 48 hrs by sulforhodamine B assay; settings: read-out: Activity
[10] = Growth inhibition of human Caki1 cells assessed as cell growth at 10^-7 M incubated for 48 hrs by sulforhodamine B assay; settings: CAKI-1, 48 h, read-out: Activity
Summary of the method: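 Cells seeded at 5,000–40,000/well according to doubling time and preincubated 24 h at 37 °C, 5% CO2. Time-zero plates were TCA-fixed. DMSO concentrate was diluted in medium with 50 µg/ml gentamicin to give five concentrations (10-fold or ½ log steps), then exposed 48 h. Cells were TCA-fixed, stained with 0.4% SRB and read at 515 nm. Percent growth was taken against time-zero and control; GI50, TGI and LC50 derived.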

NCI-H522 [11] = experiment: Growth inhibition of human NCI-H522 cells assessed as cell growth at 10^-8 M incubated for 48 hrs by sulforhodamine B assay; settings: NCI-H522, 48 h, read-out: Activity
ACHN = experiment: Growth inhibition of human ACHN cells assessed as cell growth at 10^-6 M incubated for 48 hrs by sulforhodamine B assay; settings: read-out: Activity; summary of the method: as §2
[12] = Growth inhibition of human PC3 cells assessed as cell growth at 10^-6 M incubated for 48 hrs by sulforhodamine B assay; settings: PC-3, 48 h, read-out: Activity
[13] = Growth inhibition of human HOP62 cells assessed as cell growth at 10^-5 M incubated for 48 hrs by sulforhodamine B assay; settings: HOP-62, 48 h, read-out: Activity
[14] = Growth inhibition of human HOP92 cells assessed as cell growth at 10^-5 M incubated for 48 hrs by sulforhodamine B assay; settings: HOP-92, 48 h, read-out: Activity
[15] = Growth inhibition of human SF295 cells assessed as cell growth at 10^-5 M incubated for 48 hrs by sulforhodamine B assay; settings: SF-295, 48 h, read-out: Activity
K562 = experiment: Growth inhibition of human K562 cells assessed as cell growth at 10 uM incubated for 48 hrs by sulforhodamine B assay; settings: K562, 48 h, read-out: Activity
[16] = Growth inhibition of human MOLT4 cells assessed as cell growth at 10 uM incubated for 48 hrs by sulforhodamine B assay; settings: MOLT-4, 48 h, read-out: Activity
[17] = Growth inhibition of human HCT15 cells assessed as cell growth at 10 uM incubated for 48 hrs by sulforhodamine B assay; settings: HCT-15, 48 h, read-out: Activity
Summary of the method: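 Primary screen at one dose (10 µM) across 60 human cancer cell lines. Readout was growth percent relative to untreated control and time-zero.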

[18] = read-out: LC50 (the source's name)
[19] = read-out: pLC50 (the source's name) (converted)

SMILES: Clc1ccc(-c2nc(Nc3ccc(-c4nc5ccccc5[nH]4)cc3)nc(N3CCOCC3)n2)cc1
- growth at 100 µM (T47D): -32%
- GI50 (NCI-H522 [1]; read-out: GI50): 1.5 µM
- TGI (NCI-H522 [1]; read-out: TGI): 3.19 µM
- GI50 (NCI-H522 [1]; read-out: pGI50 (converted)): 1.51 µM
- TGI (NCI-H522 [1]; read-out: pTGI (converted)): 3.16 µM
- GI50 ([2]; read-out: GI50): 0.379 µM
- GI50 ([2]; read-out: pGI50 (converted)): 0.38 µM
- GI50 (U-251; read-out: GI50): 0.215 µM
- TGI (U-251; read-out: TGI): 0.442 µM
- GI50 (U-251; read-out: pGI50 (converted)): 0.214 µM
- TGI (U-251; read-out: pTGI (converted)): 0.447 µM
- GI50 (M14 [3]; read-out: GI50): 0.37 µM
- TGI (M14 [3]; read-out: TGI): 1.48 µM
- GI50 (M14 [3]; read-out: pGI50 (converted)): 0.372 µM
- TGI (M14 [3]; read-out: pTGI (converted)): 1.48 µM
- GI50 ([4]; read-out: GI50): 1.12 µM
- CC50 [4, 18]: 6.09 µM
- TGI ([4]; read-out: TGI): 2.61 µM
- GI50 ([4]; read-out: pGI50 (converted)): 1.12 µM
- CC50 [4, 19]: 6.03 µM
- TGI ([4]; read-out: pTGI (converted)): 2.63 µM
- GI50 ([5]; read-out: GI50): 1.51 µM
- TGI ([5]; read-out: TGI): 3.03 µM
- GI50 ([5]; read-out: pGI50 (converted)): 1.51 µM
- TGI ([5]; read-out: pTGI (converted)): 3.02 µM
- growth at 0.01 µM (SK-MEL-5): 100%
- growth at 10 µM (A498): -83%
- growth at 10 µM [6]: -89%
- growth at 0.1 µM [7]: 94%
- growth at 100 µM (M14 [8]): -35%
- growth at 100 µM (MDA-MB-435): -49%
- growth at 100 µM (NCI/ADR-RES): -7%
- growth at 100 µM [9]: -50%
- growth at 0.01 µM (SR): 103%
- growth at 0.1 µM [10]: 93%
- growth at 0.01 µM (NCI-H522 [11]): 100%
- growth at 1 µM (ACHN): 53%
- growth at 1 µM [12]: 13%
- growth at 10 µM [13]: -77%
- growth at 10 µM [14]: -90%
- growth at 10 µM [15]: -85%
- growth at 10 µM (K562): -100%
- growth at 10 µM [16]: -91.6%
- growth at 10 µM [17]: -92.6%

SMILES: Fc1ccc(-c2nc(Nc3ccc(-c4nc5ccccc5[nH]4)cc3)nc(N3CCOCC3)n2)cc1
- growth at 100 µM (T47D): -44%
- GI50 (NCI-H522 [1]; read-out: GI50): 2.36 µM
- CC50 (NCI-H522 [1]; [18]): > 100 µM
- TGI (NCI-H522 [1]; read-out: TGI): 5.85 µM
- GI50 (NCI-H522 [1]; read-out: pGI50 (converted)): 2.34 µM
- CC50 (NCI-H522 [1]; [19]): > 100 µM
- TGI (NCI-H522 [1]; read-out: pTGI (converted)): 5.89 µM
- GI50 ([2]; read-out: GI50): 3.49 µM
- CC50 [2, 18]: > 100 µM
- TGI ([2]; read-out: TGI): > 100 µM
- GI50 ([2]; read-out: pGI50 (converted)): 3.47 µM
- CC50 [2, 19]: > 100 µM
- TGI ([2]; read-out: pTGI (converted)): > 100 µM
- GI50 (U-251; read-out: GI50): 2.04 µM
- CC50 (U-251; [18]): > 100 µM
- TGI (U-251; read-out: TGI): 13.6 µM
- GI50 (U-251; read-out: pGI50 (converted)): 2.04 µM
- CC50 (U-251; [19]): > 100 µM
- TGI (U-251; read-out: pTGI (converted)): 13.5 µM
- GI50 (M14 [3]; read-out: GI50): 1.94 µM
- CC50 (M14 [3]; [18]): 8.37 µM
- TGI (M14 [3]; read-out: TGI): 4.03 µM
- GI50 (M14 [3]; read-out: pGI50 (converted)): 1.95 µM
- CC50 (M14 [3]; [19]): 8.32 µM
- TGI (M14 [3]; read-out: pTGI (converted)): 4.07 µM
- GI50 ([4]; read-out: GI50): 3.26 µM
- CC50 [4, 18]: > 100 µM
- TGI ([4]; read-out: TGI): 10.8 µM
- GI50 ([4]; read-out: pGI50 (converted)): 3.24 µM
- CC50 [4, 19]: > 100 µM
- TGI ([4]; read-out: pTGI (converted)): 10.7 µM
- LC50 [5]: > 100 µM
- GI50 ([5]; read-out: GI50): 2.16 µM
- TGI ([5]; read-out: TGI): 5.64 µM
- GI50 ([5]; read-out: pGI50 (converted)): 2.14 µM
- CC50 [5, 19]: > 100 µM
- TGI ([5]; read-out: pTGI (converted)): 5.62 µM
- growth at 0.01 µM (SK-MEL-5): 98%
- growth at 10 µM (A498): -60%
- growth at 10 µM [6]: -20%
- growth at 0.1 µM [7]: 95%
- growth at 100 µM (M14 [8]): -80%
- growth at 100 µM (MDA-MB-435): -42%
- growth at 100 µM (NCI/ADR-RES): -13%
- growth at 100 µM [9]: -49%
- growth at 0.01 µM (SR): 108%
- growth at 0.1 µM [10]: 97%
- growth at 0.01 µM (NCI-H522 [11]): 96%
- growth at 1 µM (ACHN): 82%
- growth at 1 µM [12]: 93%
- growth at 10 µM [13]: -34%
- growth at 10 µM [14]: -67%
- growth at 10 µM [15]: -35%
- growth at 10 µM (K562): -22%
- growth at 10 µM [16]: 1.78%
- growth at 10 µM [17]: -62.2%

— ChEMBL document CHEMBL3808334, “Synthesis and in vitro evaluation of novel triazine analogues as anticancer agents and their interaction studies with bovine serum albumin” (Eur J Med Chem, 2016)
